# Experimental data pooled from the literature.
# Lines come from different studies, so protocols differ.
Structure (SMILES),test system,conditions,half-life [h]
COc1cc(OC)c2nccc(N3CCc4c(cc(Cn5ccnc5)cc4-c4cn(C)nc4C(F)(F)F)C3=O)c2c1,"male CD-1 mouse, plasma","oral, 50 mg/kg",0.7
Cc1cc(C)cc(NC(=O)c2cnn(-c3ccc(C(C)C)cc3)c2C2CCNCC2)c1,"SCID mouse, plasma","oral, 50 mg/kg, single dose",~2
CN1CCC[C@H](CN2c3ccccc3Sc3ccccc32)C1.O=C(O)CCC(=O)O,"mouse, plasma","oral, 64 mg/kg, single dose",3.36
COc1ccc(NC(=O)N2CCCCN3[C@H](CN(C)S(C)(=O)=O)[C@H](c4ccc(C#Cc5ccccc5)cc4)[C@@H]3C2)cc1,"mouse, plasma",intravenous,5
CCOc1ccc(Cc2cc([C@@H]3O[C@H](CO)[C@@H](O)[C@H](O)[C@H]3O)ccc2Cl)cc1,"male C57BL/6 mouse, plasma","oral, 1 mg/kg",3.7
COc1ccc2nccc(N3CCc4c(cc(Cn5ccnc5)cc4-c4cn(C)nc4C(F)(F)F)C3=O)c2c1,"male CD-1 mouse, plasma","oral, 50 mg/kg",0.8
CC=Cc1ccc(O)c(OC)c1,"mouse, plasma","intranasal, 100 mg/kg",0.302
O=C(NCCN1CCCC1)c1cc(-c2ccc(CN3CCOCC3)cc2)nc2ccc(F)cc12,"female NMRI mouse, blood","oral, 3 mg/kg",19
Cc1cc(Nc2ccc(S(F)(F)(F)(F)F)cc2)n2ccnc2n1,"male Swiss mouse, plasma","oral, 100 mg/kg, single dose",5.8
Cc1nc(-c2cnc(NC(C)C)n(C)c2=O)ccc1Oc1ccnc(-c2cnn(C)c2)c1,"female mouse, plasma","oral, 15 mg/kg, single dose",6.85
COc1nc(-c2cc(C)c(N[C@@H](C)c3cc(F)cc(F)c3)nn2)ccc1-n1cnc(C)c1,"male CD-1 mouse, plasma","intravenous, 1 mg/kg, single dose",3.1
CC(C)Oc1c(NC(=O)c2ccc(NC(=O)[C@H](CC(N)=O)NC(=O)c3ccc(NC(=O)c4ccc(C#N)cc4)cc3)cc2)ccc(C(=O)Nc2ccc(C(=O)O)cc2)c1O,"male CD-1 mouse, plasma","intravenous, 5 mg/kg, single dose",0.98
CCN1CCN(Cc2cc(NC(=O)c3ccc(C)c(-c4ccc5nc(NC(=O)C6CC6)cn5n4)c3)cc(C(F)(F)F)c2)CC1,"Swiss mouse, plasma","intravenous, 1 mg/kg",3.7
COc1ccc(C(O)COc2ccc(-c3csc(-c4ccc(OCC(O)c5ccc(OC)c(OC)c5)cc4)n3)cc2)cc1OC (stereo not drawn),"C57BL/6 mouse, plasma","oral, 75 mg/kg",4.1
Cc1noc(-c2ccc(CSCCC(=O)O)cc2)c1NC(=O)O[C@H](C)c1ccccc1Cl,"mouse, plasma","oral, 50 mg/kg",0.98
Cn1cnc2c(F)c(Nc3ccc(Br)cc3Cl)c(C(=O)NOCCO)cc21,"nude mouse, tumour","oral, 5 mg/kg, single dose, tumour-bearing",2.9
CNCCN(C)c1cc(C#N)cc(CCc2cc(C)cc(N)n2)c1,"male BALB/c mouse, plasma","intravenous, 2 mg/kg",1.1
Cc1ccc(NC(=O)c2ccc(CN3CCN(C)CC3)cc2)cc1Nc1nccc(-c2cncc(-c3oncc3C)c2)n1,"male C57BL/6 mouse, plasma","oral, 100 mg/kg/day",2.6
CC1(C)CC[C@]2(C(=O)O)CC[C@]3(C)C(=CC[C@@H]4[C@@]5(C)C[C@@H](O)[C@H](OC(=O)/C=C/c6ccc(O)cc6)C(C)(C)[C@@H]5CC[C@]43C)[C@@H]2C1 (relative stereo),"mouse, plasma","intraperitoneal, 85 µmol/kg, single dose",34.3
Oc1nc2nonc2cc1Nc1ccc(OC(F)(F)F)cc1C(F)(F)F,"male C57BL/6 mouse, plasma","oral, 10 mg/kg",> 15
CC(C)(C)c1ccc(O)c(CN(Cc2cc(C(C)(C)C)ccc2O)C2CCC(NC(N)=O)CC2)c1 (stereo not drawn),"male C57BL/6 mouse, brain","oral, 10 mg/kg, single dose",7.36
CC[C@H](C)[C@@H]1NC(=O)[C@@](C)(NC(=O)[C@H](CCCNC(=N)N)NC(=O)[C@H](CC(C)C)NC(=O)[C@@H](NC(=O)[C@H](CCC(N)=O)NC(=O)[C@H](CC(C)C)NC(C)=O)[C@@H](C)O)CCCC=CCCC[C@@](C)(C(=O)N[C@@H](CC(C)C)C(=O)N[C@@H](Cc2ccc3ccccc3c2)C(N)=O)NC(=O)[C@H](CCCNC(=N)N)NC(=O)[C@H](CCC(N)=O)NC1=O,"male BALB/c mouse, plasma","intravenous, 5 mg/kg",1.4
O=C(Nc1nc(-c2ccc(O)c(O)c2)c(-c2ccccc2)s1)c1ccc(O)c(O)c1,"female nude mouse, plasma","oral, 800 mg/kg",10
COc1ccc([C@@]23Oc4cc(OC)cc(OC)c4[C@]2(O)[C@H](O)[C@H](C(=O)N(C)C)[C@H]3c2ccccc2)cc1,"mouse, plasma","intravenous, 5 mg/kg",1.5
COC(=O)C1=C(C)OC(C)=C(C(C)=O)C1c1ccc(Cl)c(C(F)(F)F)c1 (stereo not drawn),"C57BL/6 mouse, plasma","intravenous, 10 mg/kg",0.25
CNC(=O)[C@H](Cc1c[nH]cn1)NC(=O)CN(CCCc1ccccc1)CC(=O)OC,"male C57BL/6 mouse, plasma","intraperitoneal, 30 mg/kg",0.117
COc1ccc2c3c1O[C@H]1C[C@@H](OC(=O)c4ccccc4)C=C[C@@]31CCN(C)C2,"mouse, blood","intravenous, 3 mg/kg",0.48
CCc1cc(C(=O)NC)c2nccc(N3CCc4c(cc(Cn5ccnc5)cc4-c4cn(C)nc4C(F)(F)F)C3=O)c2c1,"male CD-1 mouse, plasma","oral, 50 mg/kg",1.5
Cc1cc(NC(=O)c2cccc3cc(-c4cccc5[nH]nc(N)c45)ccc23)ccc1F,"male CD-1 mouse, brain","oral, 10 mg/kg",2.06
CCc1cc(OC)c2nccc(N3CCc4c(cc(Cn5ccnc5)cc4-c4cn(C)nc4C(F)(F)F)C3=O)c2c1,"male CD-1 mouse, plasma","intravenous, 3 mg/kg",0.9
CN(C)C/C=C/C(=O)Nc1ccc(O[C@@H]2CCC[C@@H](Nc3ncc(Cl)c(-c4c[nH]c5ccccc45)n3)C2)cc1,"male Swiss mouse, plasma","intravenous, 3 mg/kg",2.25
Cc1ccc2cncc(N3CCc4c(cc(Cn5ccnc5)cc4-c4cn(C)nc4C(F)(F)F)C3=O)c2c1,"male CD-1 mouse, plasma","oral, 10 mg/kg",1.1
CCc1ccc(Cc2cc([C@@H]3O[C@H](CO)[C@@H](O)[C@H](O)[C@H]3O)cc3c2CCC3)cc1,"male C57BL/6 mouse, plasma","oral, 3 mg/kg",3.1
